Measurements from ChEMBL document CHEMBL3352143, “Cytotoxic and anti-inflammatory prenylated benzoylphloroglucinols and xanthones from the twigs of Garcinia esculenta” (J Nat Prod, 2014).

Experiments:
HepG2 = assay: Cytotoxicity against human HepG2 cells by MTT assay; type: functional, cell-based
Outline: (§1)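 MTT viability read-out, run in parallel on human HepG2 (hepatocellular carcinoma), MCF-7 and MDA-MB-231 (breast adenocarcinoma) cancer lines and HL-7702 normal human hepatic cells. Paclitaxel was the positive control, and results are expressed as IC50.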

MCF7 = assay: Cytotoxicity against human MCF7 cells by MTT assay; type: functional, cell-based; outline: as §1
MDA-MB-231 = assay: Cytotoxicity against human MDA-MB-231 cells by MTT assay; type: functional, cell-based; outline: as §1
[1] = Cytotoxicity against human HL7702 cells by MTT assay; type: cell-based; details: L02; outline: as §1
RAW264.7 = assay: Anti-inflammatory activity in mouse RAW264.7 cells assessed as inhibition of IFN-gamma plus LPS-induced NO production; type: functional, cell-based
Outline: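 Murine macrophage RAW264.7 cells stimulated with IFN-γ plus LPS; NO output quantified as nitrite in the medium. Indomethacin served as positive control, and results are expressed as IC50.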

Row | SMILES | IC50 (RAW264.7) | IC50 (HepG2) | IC50 (MCF7) | IC50 (MDA-MB-231) | IC50 [1]
1 | O=c1c2cc(O)c(O)cc2oc2cc(O)cc(O)c12 | 43 µM | > 10 µM | > 10 µM | > 10 µM | > 10 µM
2 | CC(C)=CCc1c(O)cc2oc3cc(O)c(O)c(CC=C(C)C)c3c(=O)c2c1O | > 50 µM | > 10 µM | > 10 µM | 6.6 µM | > 10 µM
3 | CC(C)=CC[C@H]1C[C@@]23C[C@H](CC=C(C)C)C(C)(C)[C@@](CC=C(C)C)(C(=O)C(OC(=O)c4ccc(O)c(O)c4)=C2OC1(C)C)C3=O | 39.1 µM | > 10 µM | > 10 µM | > 10 µM | > 10 µM
4 | C=C(C)C(CC=C(C)C)C[C@@]12C[C@@H](C[C@H](O)C(C)(C)OC)C(C)(C)[C@@](CC=C(C)C)(C(=O)C(C(=O)c3ccc(O)c(O)c3)=C1O)C2=O (stereo not given in full) | 24.9 µM | > 10 µM | > 10 µM | > 10 µM | > 10 µM
5 | C=C(C)C(C[C@H](O)C(=C)C)C[C@@]12C[C@@H](CC=C(C)C)C(C)(C)[C@@](CC=C(C)C)(C(=O)C(C(=O)c3ccc(O)c(O)c3)=C1O)C2=O (stereo not given in full) | 29.1 µM | > 10 µM | > 10 µM | > 10 µM | > 10 µM
6 | CC(C)=CCc1cc(O)c(O)c2oc3cc4c(c(O)c3c(=O)c12)C=CC(C)(C)O4 | > 50 µM | > 10 µM | > 10 µM | > 10 µM | > 10 µM
7 | C=C(C)C(CC=C(C)C)C[C@@]12C[C@H]3[C@@H](C=C(C)C)[C@@](C(=O)c4ccc(O)c(O)c4)(C1=O)C(=O)[C@@](CC=C(C)C)(C2=O)C3(C)C (stereo not given in full) | > 50 µM | > 10 µM | > 10 µM | 9.1 µM | > 10 µM
8 | CC1(C)C=Cc2c(cc3oc4ccc(O)cc4c(=O)c3c2O)O1 | > 50 µM | > 10 µM | > 10 µM | 6.1 µM | 6.6 µM
9 | CC1=C[C@H]2c3c(c(O)c(O)c4oc5cc(O)cc(O)c5c(=O)c34)[C@H](c3cc(O)c(O)c4oc5cc(O)cc(O)c5c(=O)c34)[C@H]2C(C)(C)C1 | 41.9 µM | > 10 µM | > 10 µM | > 10 µM | > 10 µM
10 | CC(=O)O[C@H]1C(=O)[C@@]2(C)[C@H]([C@H](OC(=O)c3ccccc3)[C@]3(O)C[C@H](OC(=O)[C@H](O)[C@@H](NC(=O)c4ccccc4)c4ccccc4)C(C)=C1C3(C)C)[C@]1(OC(C)=O)CO[C@@H]1C[C@@H]2O [PACLITAXEL] | – | 0.0046 µM | 0.0015 µM | 0.0082 µM | 1.1 µM
11 | CC1(C)C=Cc2c(c(O)cc3oc4cc(O)cc(O)c4c(=O)c23)O1 [TOXYLOXANTHONE B] | > 50 µM | > 10 µM | > 10 µM | > 10 µM | > 10 µM

Further lines, with some results ahead:

Row | IC50 (RAW264.7) | SMILES | IC50 (HepG2) | IC50 (MCF7) | IC50 (MDA-MB-231) | IC50 [1]
12 | 12.9 µM | C=C(C)C(O)C[C@H](C[C@]12C[C@@H](CC=C(C)C)C(C)(C)[C@](CC=C(C)C)(C1=O)c1oc3cc(O)c(O)cc3c(=O)c1C2=O)C(=C)C (stereo not given in full) | > 10 µM | > 10 µM | > 10 µM | > 10 µM
13 | 19.1 µM | C=C(C)C(C[C@@H](O)C(=C)C)C[C@@]12C[C@@H](CC=C(C)C)C(C)(C)[C@@](CC=C(C)C)(C(=O)C(C(=O)c3ccc(O)c(O)c3)=C1O)C2=O (stereo not given in full) | > 10 µM | > 10 µM | > 10 µM | > 10 µM
14 | 17 µM | C=C(C)C(CC=C(C)C)C[C@]12C[C@H](CC=C(C)C)C(C)(C)[C@](CC=C(C)C)(C(=O)c3c1oc1cc(O)c(O)cc1c3=O)C2=O (stereo not given in full) | > 10 µM | > 10 µM | > 10 µM | > 10 µM
15 | 6.4 µM | CC(C)=CCc1c(O)cc(O)c2oc3cc(O)cc(O)c3c(=O)c12 | > 10 µM | > 10 µM | > 10 µM | > 10 µM
16 | 15.9 µM | CC1(C)Oc2cc3oc4ccc(O)cc4c(=O)c3c(O)c2CC1O (stereo not given) | > 10 µM | > 10 µM | > 10 µM | > 10 µM
17 | 21.3 µM | CC(C)=CCc1c(O)cc2oc3ccc(O)cc3c(=O)c2c1O | > 10 µM | > 10 µM | > 10 µM | > 10 µM
18 | 19.2 µM | CC(C)=CC[C@H]1C[C@@]23C[C@@H](CC=C(C)C)C(C)(C)[C@@](CC=C(C)C)(C(=O)C(C(=O)c4ccc(O)c(O)c4)=C2OC1(C)C)C3=O [CAMBOGIN] | 7.3 µM | 4.8 µM | 5.7 µM | 9.3 µM
19 | 1.1 µM | C=C(C)C(O)C[C@H](C[C@@]12C[C@@H](CC=C(C)C)C(C)(C)[C@@](CC=C(C)C)(C(=O)C(C(=O)c3ccc(O)c(O)c3)=C1O)C2=O)C(=C)C (stereo not given in full) [GARCIMULTIFLORONE E] | > 10 µM | 9.8 µM | > 10 µM | > 10 µM
20 | 21.3 µM | C=C(C)[C@@H]1C[C@]23C[C@H](CC=C(C)C)C(C)(C)[C@](CC=C(C)C)(C(=O)C(C(=O)c4ccc(O)c(O)c4)=C2O[C@H]1C=C(C)C)C3=O [GARCINIALIPTONE B] | > 10 µM | > 10 µM | > 10 µM | > 10 µM
21 | 14.1 µM | C=C(C)[C@H](CC=C(C)C)C[C@@]12C[C@@H](CC=C(C)C)C(C)(C)[C@@](CC=C(C)C)(C(=O)C(C(=O)c3ccc(O)c(O)c3)=C1O)C2=O [GUTTIFERONE F] | > 10 µM | > 10 µM | 7.9 µM | 9.6 µM
22 | 4 µM | CC1(C)CCc2c(c(O)cc3oc4cc(O)cc(O)c4c(=O)c23)O1 [HYPERXANTHONE E] | > 10 µM | > 10 µM | > 10 µM | > 10 µM
23 | 3.9 µM | COc1ccc2c(c1)c(CC(=O)O)c(C)n2C(=O)c1ccc(Cl)cc1 [INDOMETHACIN] | – | – | – | –
